UCH37 inh: inhibitors of human deubiquitinating enzyme UCH37. purified proteasome/UCH37, Ub-AMC cleavage fluorescence. hit rate 0.33% among 330,000. inhibition, % (no concentration beside the values). Q9Y5K5. AID 588478;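 active = mean inhibition over replicate wells above about 20%, limit read from the data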;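 also: 0% = compound-free wells with enzyme and 100% = wells lacking proteasome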
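Schedule: 30 min plus 25 min, room temperature / Material: human UCH37 within purified proteasomes / Technique: AMC fluorescence intensity at 355/460 nm / Buffer or medium: pH 7.4 Tris-HCl (50 mM) with ovalbumin, ATP-MgCl2, DTT / Controls: wells without proteasome as full block, compound-free enzyme plus substrate as uninhibited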
PAFAH1B3 inh: PAFAH1B3 (human) inhibition. inhibition, % at 3.39 µM. recombinant PAFAH1B3, FP-rhodamine probe, fluorescence polarization. hit rate 0.28% among 340,000;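 active = inhibition above the screen-wide average of all tested compounds plus 3 SD, cut at about 25% in these data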;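 also: 0% = enzyme with DMSO only and 100% = wells lacking PAFAH1B3 protein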
Target sequence (Q15102 whole entry, looked up): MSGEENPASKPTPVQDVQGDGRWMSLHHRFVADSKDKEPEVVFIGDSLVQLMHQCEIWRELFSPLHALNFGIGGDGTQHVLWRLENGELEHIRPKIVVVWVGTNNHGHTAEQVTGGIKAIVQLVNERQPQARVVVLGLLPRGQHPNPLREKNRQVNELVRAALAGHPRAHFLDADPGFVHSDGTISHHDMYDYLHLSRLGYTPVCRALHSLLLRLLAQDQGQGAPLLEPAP
NR3A LBD binder: NR3A (human) ligand-binding domain modulation | NR3A LBD differential scanning fluorimetry, Tm shift; 0% = protein alone, 100% = glycine-bound protein | Tm shift relative to glycine control, % at 25 µM | hit rate 2.5% among 340,000;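 active = melting temperature shift of at least 10% of the positive control shift, at one fixed dose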
pPAFAH FP inh: pPAFAH (human) enzyme inhibition. Q13093. recombinant pPAFAH, FP-rhodamine probe fluorescence polarization. inhibition, % at 3.39 µM. hit rate 1.5% among 330,000;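 active = inhibition above the mean inhibition across the screen plus 3 SD, cut at about 25% in these data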;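 also: inhibitors block binding of the rhodamine activity-based probe so polarization drops; 0% = enzyme with DMSO and 100% = wells lacking pPAFAH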
PAFAH2 inh: inhibitors of human PAFAH2. inhibition, % at 3.39 µM. AID 492956. hit rate 0.99% among 340,000. recombinant PAFAH2, FP-rhodamine activity probe, fluorescence polarization. Q99487;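 active = inhibition above the mean over all tested compounds plus 3 SD, cut at about 30% in these data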;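 also: inhibitors block probe labeling of enzyme so polarization drops; 0% = enzyme with DMSO and 100% = wells lacking PAFAH2 protein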
PAFAH1B2 inh: PAFAH1B2 (human) inhibition; P68402; recombinant PAFAH1B2, FP-rhodamine activity probe, fluorescence polarization; inhibition, % at 3.39 µM; hit rate 1.2% among 340,000;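 active = inhibition above the mean of all tested compounds plus 3 SD, cut at about 24% in these data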;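 also: 0% = enzyme with DMSO and 100% = wells lacking PAFAH1B2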
Target sequence (P68402 whole entry, looked up): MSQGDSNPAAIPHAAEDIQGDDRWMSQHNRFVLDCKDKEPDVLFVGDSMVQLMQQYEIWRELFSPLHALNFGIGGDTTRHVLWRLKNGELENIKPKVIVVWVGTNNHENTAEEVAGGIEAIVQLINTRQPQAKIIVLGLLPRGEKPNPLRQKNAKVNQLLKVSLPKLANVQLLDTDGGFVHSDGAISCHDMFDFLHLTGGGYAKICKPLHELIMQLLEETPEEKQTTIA
An asterisk follows results filed as active. A selection: hits, their analogues and other compounds. The true share with any hit is near 4.8%.

What do the screens show for `CCSc1nc(O)cc(=O)[nH]1`?
PAFAH1B3 inh: 9; NR3A LBD binder: 2; pPAFAH FP inh: -1; PAFAH2 inh: 0; PAFAH1B2 inh: 5

What do the screens show for `O=C(Nc1ccc(-c2nc3ccccc3[nH]2)cc1)c1ccco1`?
UCH37 inh: -6; PAFAH1B3 inh: -1; NR3A LBD binder: 35*; pPAFAH FP inh: -5; PAFAH2 inh: -4; PAFAH1B2 inh: -1

What do the screens show for `COc1ccccc1NC(=O)Cc1csc(NC(=S)Nc2ccccc2)n1`?
UCH37 inh: 1; PAFAH1B3 inh: 2; NR3A LBD binder: 11*; pPAFAH FP inh: -5; PAFAH2 inh: -7; PAFAH1B2 inh: 1

What do the screens show for `CC(Oc1cccc(Cl)c1)C(=O)Nc1ccccc1N1CCCCC1` (stereo not given)?
UCH37 inh: 1; PAFAH1B3 inh: 2; NR3A LBD binder: 4; pPAFAH FP inh: -1; PAFAH2 inh: 1; PAFAH1B2 inh: 2

What do the screens show for `COc1cccc(Cn2cc(C=NNC(=O)c3cc(O)cc(O)c3)c3ccccc32)c1`?
UCH37 inh: -28

Results for COc1ccc(S(=O)(=O)N(CCN2CCOCC2)Cc2cc(OC)ccc2OC)cc1 ?
UCH37 inh: 3; PAFAH1B3 inh: 0; NR3A LBD binder: 16*; pPAFAH FP inh: 2; PAFAH2 inh: 5; PAFAH1B2 inh: 3

How did c1ccc(Nc2nc(-c3ccccc3)nc3ccccc23)cc1 do in these assays?
UCH37 inh: -69; PAFAH1B3 inh: 11; NR3A LBD binder: 11*; pPAFAH FP inh: -7; PAFAH2 inh: -9; PAFAH1B2 inh: -6

What do the screens show for `Cc1ccc(NC(=O)COC(=O)CNC(=O)c2ccc(C)s2)cc1`?
UCH37 inh: 1; PAFAH1B3 inh: 4; NR3A LBD binder: 1; pPAFAH FP inh: -8; PAFAH2 inh: 6; PAFAH1B2 inh: 5

What do the screens show for `CCOC(=O)c1ccc(N2C(=O)c3n[nH]c(C)c3C2c2ccco2)cc1` (stereo not given)?
UCH37 inh: 4; PAFAH1B3 inh: 12; NR3A LBD binder: -1; pPAFAH FP inh: -2; PAFAH2 inh: 2; PAFAH1B2 inh: 3

What do the screens show for `CC(C)c1c(C(=O)N/N=C/c2cccs2)nnn1-c1nonc1N`?
PAFAH1B3 inh: 2; NR3A LBD binder: 7; pPAFAH FP inh: 4; PAFAH2 inh: 0; PAFAH1B2 inh: 3

How did O=C(Nc1ccccc1Cl)Nc1ccccc1Cl do in these assays?
UCH37 inh: 5; PAFAH1B3 inh: -1; NR3A LBD binder: -3; pPAFAH FP inh: -3; PAFAH2 inh: 10; PAFAH1B2 inh: -1

What do the screens show for `CCN(Cc1ccccc1)c1ccc(N=Nc2nn(C)c(C)c2[N+](=O)[O-])cc1`?
UCH37 inh: 1; PAFAH1B3 inh: 7; NR3A LBD binder: -12; pPAFAH FP inh: 25*; PAFAH2 inh: 9; PAFAH1B2 inh: 62*

How did CCCCC(=O)NN=Cc1ccc(-c2ccc([N+](=O)[O-])cc2)o1 do in these assays?
UCH37 inh: 0

What do the screens show for `COc1ccc(C(=O)/C=C/c2ccc(O)cc2)c(O)c1CC=C(C)C`?
UCH37 inh: 0; PAFAH1B3 inh: -8; NR3A LBD binder: 15*; pPAFAH FP inh: 0; PAFAH2 inh: -22; PAFAH1B2 inh: 1

Results for CCN1C(=O)CC(NNC(=O)c2ccc(Cl)cc2)C1=O (stereo not given) ?
UCH37 inh: 0; PAFAH1B3 inh: 3; NR3A LBD binder: 2; pPAFAH FP inh: 5; PAFAH2 inh: 9; PAFAH1B2 inh: 0

What do the screens show for `O=C(NN=Cc1cn(-c2ccccc2)nc1-c1cccs1)c1ccccc1F`?
UCH37 inh: -1

How did Cc1cccc(C)c1NC(=O)CN(C)C(=O)c1ccc(NS(=O)(=O)c2ccc3[nH]c(=O)[nH]c3c2)cc1 do in these assays?
UCH37 inh: 1; PAFAH1B3 inh: 11; NR3A LBD binder: 13*; pPAFAH FP inh: 3; PAFAH2 inh: 2; PAFAH1B2 inh: 4

What do the screens show for `Cc1ccc(/C=C/C(=O)c2cc(Br)ccc2OC(=O)c2ccco2)cc1`?
UCH37 inh: 3; PAFAH1B3 inh: -5; NR3A LBD binder: 2; pPAFAH FP inh: -3; PAFAH2 inh: 1; PAFAH1B2 inh: -6

How did Cc1cc(C(=O)N/N=C/c2ccc(-c3cccc(Br)c3)o2)n[nH]1 do in these assays?
NR3A LBD binder: 15*; pPAFAH FP inh: -1

How did OC(COc1ccc2ccccc2c1Br)Cn1cnc(-c2ccccc2)c1 (stereo not given) do in these assays?
UCH37 inh: 1; PAFAH1B3 inh: 9; NR3A LBD binder: 14*; pPAFAH FP inh: -7; PAFAH2 inh: -7; PAFAH1B2 inh: -1

How did COc1ccccc1C=NOCC(=O)NCc1ccc2c(c1)OCO2 do in these assays?
UCH37 inh: 5

Results for CC(=O)N(C)/C=C1\Sc2ccccc2C1=O ?
UCH37 inh: 2; PAFAH1B3 inh: 4; NR3A LBD binder: 14*; pPAFAH FP inh: 1; PAFAH2 inh: -1; PAFAH1B2 inh: -2

How did Cc1sc(-n2c(C)cc(/C=N/n3cnnc3)c2C)c(C#N)c1C do in these assays?
PAFAH1B3 inh: 4; NR3A LBD binder: 1; pPAFAH FP inh: 11; PAFAH2 inh: -8; PAFAH1B2 inh: 2

What do the screens show for `O=C(O)CCC(=NNC(=O)CNC(=O)/C=C/c1ccccc1)c1ccccc1`?
UCH37 inh: 3

Results for COc1ccc(C(=O)Nc2ccc3[nH]ccc3c2)cc1 ?
UCH37 inh: 4; PAFAH1B3 inh: 6; NR3A LBD binder: 31*; pPAFAH FP inh: 2; PAFAH2 inh: 6; PAFAH1B2 inh: 2

How did CN(Cc1ccccc1)c1nc(-c2cccc([N+](=O)[O-])c2)nc2ccccc12 do in these assays?
UCH37 inh: 4; PAFAH1B3 inh: -1; NR3A LBD binder: -5; pPAFAH FP inh: 5; PAFAH2 inh: 5; PAFAH1B2 inh: -2

What do the screens show for `COc1ccc(NC(=O)c2ccc3c(c2)NC(=O)CS3)cc1S(=O)(=O)Nc1ccc(Br)cc1`?
UCH37 inh: 0; PAFAH1B3 inh: -14; NR3A LBD binder: 5; pPAFAH FP inh: -57; PAFAH2 inh: -17; PAFAH1B2 inh: -10

What do the screens show for `COc1cc(/C=N/Nc2ccc(C(F)(F)F)cn2)ccc1O`?
PAFAH1B3 inh: 8; NR3A LBD binder: 30*; pPAFAH FP inh: 11; PAFAH2 inh: 1; PAFAH1B2 inh: 6

Results for CC1(O)C(=O)C=C2C=C(c3ccsc3)OC=C2C1=O (stereo not given) ?
pPAFAH FP inh: 42*

What do the screens show for `O=C(O)CC/C(=N/NC(=O)CNC(=O)Cc1ccc(Cl)cc1)c1ccccc1`?
PAFAH1B3 inh: 8; NR3A LBD binder: -1; pPAFAH FP inh: 16; PAFAH2 inh: -2; PAFAH1B2 inh: 24*

Results for COC(=O)c1sc(NC(=S)NNC(=O)c2c(Br)c(C)nn2C)c(C(=O)OC)c1C ?
UCH37 inh: 14; PAFAH1B3 inh: 13; NR3A LBD binder: 12*; pPAFAH FP inh: 20; PAFAH2 inh: 30*; PAFAH1B2 inh: 7

How did CCOC(=O)c1sc(NC(=O)c2ccc(Cl)s2)cc1C do in these assays?
UCH37 inh: -112; PAFAH1B3 inh: -5; NR3A LBD binder: 18*; pPAFAH FP inh: 3; PAFAH2 inh: -5; PAFAH1B2 inh: 3

What do the screens show for `CCC(C)c1ccccc1OCCCCN1CCCC1` (stereo not given)?
UCH37 inh: 31*; PAFAH1B3 inh: 11; NR3A LBD binder: 1; pPAFAH FP inh: 1; PAFAH2 inh: 4; PAFAH1B2 inh: 1

Screening data as filed in PubChem.
